From ChEMBL document CHEMBL4339255, “Dimeric Pyranonaphthoquinone Glycosides with Anti-HIV and Cytotoxic Activities from a Soil-Derived Streptomyces” (J Nat Prod, 2019)

Tests used:
HL-60 = assay: Cytotoxicity in human HL60 cells assessed as reduction in cell viability incubated for 72 hrs by MTS assay; format: functional, cell-based; conditions: HL-60, 72 h
How it was run: (§1)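 Cells plated at 5 × 10^3 per well, left 24 h, then given a range of sample concentrations from DMSO solutions, in triplicate; DMSO-only negative controls, paclitaxel and cisplatin positive controls. After 72 h exposure, MTS added for 2 h at 37 °C, absorbance read at 492 nm, IC50 by the Reed and Muench method.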

MCF7 = assay: Cytotoxicity in human MCF7 cells assessed as reduction in cell viability incubated for 72 hrs by MTS assay; format: functional, cell-based; conditions: MCF7, 72 h; how it was run: as §1
[1] = Toxicity in human C8166 cells assessed as reduction in cell viability incubated for 72 hrs by MTT assay; format: cell-based
[2] = tested on: Human immunodeficiency virus 1; assay: Antiviral activity against HIV1 3B infected in human C8166 cells assessed as inhibition of syncytial cell formation incubated for 72 hrs; format: functional, organism-based; conditions: Human immunodeficiency virus 1, 3B, C8166, 72 h
[3] = Therapeutic index, ratio of CC50 for toxicity in C8166 cells to EC50 for antiviral activity against HIV1 3B infected in human C8166 cells; format: cell-based; conditions: read-out: Ratio CC50/EC50

| SMILES | IC50 (HL-60) [µM] | IC50 (MCF7) [µM] | CC50 at 72 h [1] [µM] | EC50 [2] [µM] | selectivity ratio [3] |
| --- | --- | --- | --- | --- | --- |
| COC(=O)C[C@H]1C[C@@]2(S[C@@]34C[C@H](CCO[C@H]5O[C@@H](C(=O)OC)[C@H](O)[C@@H](O)[C@@H]5O)O[C@@H](C)[C@@]3(O)C(=O)c3c(O)cccc3C4=O)C(=O)c3cccc(O)c3C(=O)[C@]2(O)[C@H](C)O1 | 14.9 | 3.4 | 36.4 | 8.6 | 4.2 |
| COC(=O)C[C@H]1C[C@@]2(S[C@@]34C[C@H](CC(=O)O[C@H]5O[C@@H](C(=O)O)[C@H](O)[C@@H](O)[C@@H]5O)O[C@@H](C)[C@@]3(O)C(=O)c3c(O)cccc3C4=O)C(=O)c3cccc(O)c3C(=O)[C@]2(O)[C@H](C)O1 | – | – | 52 | 9.6 | 5.4 |
| COC(=O)C[C@H]1C[C@@]2(S[C@@]34C[C@H](CCO[C@H]5O[C@@H](C(=O)O)[C@H](O)[C@@H](O)[C@@H]5O)O[C@@H](C)[C@@]3(O)C(=O)c3c(O)cccc3C4=O)C(=O)c3cccc(O)c3C(=O)[C@]2(O)[C@H](C)O1 | – | – | 56.4 | 9.6 | 5.9 |
| Nc1ccn([C@@H]2CS[C@H](CO)O2)c(=O)n1 [LAMIVUDINE] | – | – | > 1000 | 0.3 | > 2910 |
| CC(=O)O[C@H]1C(=O)[C@@]2(C)[C@H]([C@H](OC(=O)c3ccccc3)[C@]3(O)C[C@H](OC(=O)[C@H](O)[C@@H](NC(=O)c4ccccc4)c4ccccc4)C(C)=C1C3(C)C)[C@]1(OC(C)=O)CO[C@@H]1C[C@@H]2O [PACLITAXEL] | < 0.008 | < 0.008 | – | – | – |
| COC(=O)C[C@H]1C[C@@]2(S[C@@]34C[C@H](CC(=O)OC)O[C@@H](C)[C@@]3(O)C(=O)c3c(O[C@H]5O[C@@H](C(=O)O)[C@H](O)[C@@H](O)[C@@H]5O)cccc3C4=O)C(=O)c3cccc(O)c3C(=O)[C@]2(O)[C@H](C)O1 | – | – | > 100 | 44.7 | > 2.2 |
| COC(=O)C[C@H]1C[C@@]2(S[C@@]34C[C@H](CC(=O)O[C@H]5O[C@@H](C(=O)OC)[C@H](O)[C@@H](O)[C@@H]5O)O[C@@H](C)[C@@]3(O)C(=O)c3c(O)cccc3C4=O)C(=O)c3cccc(O)c3C(=O)[C@]2(O)[C@H](C)O1 | 16.1 | 3.4 | – | – | – |
| COC(=O)C[C@H]1C[C@@]2(S[C@@]34C[C@H](CC(=O)O[C@H]5OC(C(=O)O)=C[C@@H](O)[C@@H]5O)O[C@@H](C)[C@@]3(O)C(=O)c3c(O)cccc3C4=O)C(=O)c3cccc(O)c3C(=O)[C@]2(O)[C@H](C)O1 | 9.9 | 1.4 | 63.7 | 2.8 | 22.5 |
